# Source: PubChem
# In the library only some 2.4% were active in any assay of this set; here they are far more common.
# VIM-2 inh – inhibitors of Pseudomonas aeruginosa VIM-2 metallo-beta-lactamase | purified VIM-2, nitrocefin hydrolysis, epi-absorbance fluorescence | AID 1527 | inhibition, % at 5.6 µM | 0.89% of 290,000 active;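 active = inhibition above the mean of all tested compounds plus 3 SD, cutoff set per screening run, cut at about 7.5% in these data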;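 also: red hydrolysis product quenches plate fluorescence so inhibitors raise well fluorescence; 0% = enzyme with DMSO and 100% = DMSO without enzyme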
# HGIII-sPLA2 inh – Blocks human group III sPLA2 activity; inhibition, % at 12.2 µM; AID 743126; QFRET BODIPY PC-A2 liposome hydrolysis, fluorescence; Q9NZ20; 0.56% of 370,000 active;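 active = inhibition above mean plus 3 SD of compounds lying within the high and low control bounds, cut at about 19% in these data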;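 also: 0% = median of test compound wells and 100% = no enzyme DMSO wells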
# Target sequence (Q9NZ20 whole entry, looked up): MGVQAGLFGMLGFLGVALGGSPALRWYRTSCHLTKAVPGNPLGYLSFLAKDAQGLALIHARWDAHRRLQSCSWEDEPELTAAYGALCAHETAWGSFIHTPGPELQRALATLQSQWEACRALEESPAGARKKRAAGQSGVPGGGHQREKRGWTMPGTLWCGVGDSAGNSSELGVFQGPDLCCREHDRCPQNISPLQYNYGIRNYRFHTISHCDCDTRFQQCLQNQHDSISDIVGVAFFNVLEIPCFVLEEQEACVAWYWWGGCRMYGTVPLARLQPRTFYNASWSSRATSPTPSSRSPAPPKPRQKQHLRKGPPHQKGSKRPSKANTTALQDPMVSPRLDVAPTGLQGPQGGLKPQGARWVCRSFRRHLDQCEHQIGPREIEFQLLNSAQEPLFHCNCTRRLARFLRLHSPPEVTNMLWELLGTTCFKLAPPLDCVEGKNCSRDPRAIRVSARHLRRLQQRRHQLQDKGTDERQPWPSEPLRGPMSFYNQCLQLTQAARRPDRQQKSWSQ
# PfM18AAP inh – blocks P. falciparum M18 aspartyl aminopeptidase; inhibition, % at 7.35 µM; AID 1822; 1.2% of 290,000 active; recombinant PfM18AAP, H-Glu-NHMec fluorogenic cleavage;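 active = inhibition above the campaign mean inhibition over all tested compounds plus 3 SD, cut at about 28% in these data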;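 also: 0% = plate median of test compound wells and 100% = 2 mM ZnCl2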
# IMP-1 inhibitor – blocks Pseudomonas aeruginosa IMP-1 metallo-beta-lactamase | purified IMP-1, nitrocefin hydrolysis, epi-absorbance fluorescence | inhibition, % at 5.6 µM | 0.45% of 290,000 active;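 active = inhibition above the mean plus 3 SD of all compounds in the same screening run, cut at about 4.5% in these data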;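 also: 0% = IMP-1 with DMSO and 100% = DMSO wells lacking enzyme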
#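 System: purified IMP-1; amount: IMP-1 0.2 nM before substrate addition; compound: single dose, 5.6 µM; times: 25 °C, 15 min preincubation, 25 min reaction; signal: Epi-absorbance via hydrolysed-nitrocefin quenching of white-plate fluorescence, 480/530 nm, EDTA stop; benchmarks: DMSO with and without IMP-1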
# * marks the source's active call; other numbers are inactive results; x = no result shown.
SMILES,VIM-2 inh,HGIII-sPLA2 inh,PfM18AAP inh,IMP-1 inhibitor
CCOCCc1nnc(NC(=O)CS(=O)(=O)c2ccc(C)cc2)s1,-3,7,0,-2
COc1cc(-c2cnc3c(NC=O)cc(-c4ccccc4Cl)cn23)cc(OC)c1OC,x,-7,x,x
COc1ccccc1NC(=O)COC(=O)c1ccc2ccccc2n1,x,3,x,x
Cc1c(C)c2ccc(OCC(=O)NCCN3CCOCC3)cc2oc1=O,1,7,2,-3
CCOc1ccc(C(C)=O)cc1Cn1nc(C(=O)O)c2ccccc2c1=O,9.8*,-6,-5,-3
CC(C)c1cc(NCCOCCO)n2c(nc3ccccc32)c1C#N,12*,1,0,-1
COC(=O)C1=C2SC(C)C(=O)N2C(N)=C(C#N)C1c1ccc(OC)c(OC)c1 (stereo not given),-2,-8,30*,-4
NC(=S)c1cc2cc(Cl)ccc2oc1=O,2,9,3,7.0*
COc1ccc(/C=C/c2nc(S(=O)(=O)c3ccccc3)c(NCCCN(C)C)o2)cc1OC,8.8*,11,7,-4
Oc1ccc2ccccc2c1/C=N/Nc1nnc(-c2ncc[nH]2)c2ccccc12,-4,-5,7,36*
CCOc1cc(C=NN=C2c3ccccc3-c3ccccc32)ccc1O,x,-22,x,x
O=C(O)c1ccccc1C(=O)NNc1cccc(Cl)n1,0,7,45*,1
CC(C)c1nc2sc3c(=S)nc[nH]c3c2c2c1CCC2,-5,6,1,4.5*
CC1CN(c2ccc(NC(=S)Nc3ccc(N4CC(C)OC(C)C4)cc3)cc2)CC(C)O1 (stereo not given),-3,12,29*,-5
O=C1c2cccc3cccc(c23)C(=O)N1c1ccc2ncccc2c1,1,-12,2,9.3*
COC(=O)c1ccc(-n2cc(-c3ccc(OC)cc3)[nH]c2=S)cc1,-7,1,28*,-4
CC(C)(O)C(=O)NNC(=S)NCc1ccco1,-1,-4,42*,-3
Cc1cc2c(cc1C)-c1nnnn1C(N1CCCCC1)C(=O)N2 (stereo not given),x,-5,x,x
S=c1[nH]nc(Cc2ccccc2)n1-c1ccccc1,-2,14,16,-4
c1ccc(CCNc2ccc3nncn3n2)cc1,-3,-7,4,-2
CN(C)CCN1CCN(C2CN(Cc3cn(Cc4ccccc4)nn3)S(=O)(=O)C2)CC1 (stereo not given),x,12,x,x
O=C(/C=C/c1ccco1)NC(=S)Nc1cccc(C(=O)O)c1,-4,-4,19,8.9*
S=c1[nH]nc(-c2ccc3ccccc3n2)n1-c1ccc2ncccc2c1,4,15,17,0
CCOc1ccc(S(=O)(=O)N2CCCCC2)cc1NC(=O)CC1OC(=O)c2ccccc21 (stereo not given),x,-5,x,x
CCN(CC)c1nc(Nc2ccccc2)nc(Oc2ccc(C(=O)OC)cc2)n1,-3,-1,0,-1
SMILES,VIM-2 inh,HGIII-sPLA2 inh,PfM18AAP inh,IMP-1 inhibitor
O=C(NC(=S)NCCN1CCOCC1)c1ccc(F)cc1,0,11,-1,0
CCCCNC(=O)c1oc2ccc(S(=O)(=O)N3CCCC3)cc2c1C,-2,-6,0,5.9*
COc1ccc(NC(=O)CN(C)C(=O)Cc2ccsc2)cc1,1,-1,14,5.0*
COc1cc(/C=C/C(=O)OCC(=O)N2CCN(S(=O)(=O)c3ccc(C)cc3C)CC2)cc(Cl)c1OC,x,6,x,x
CCCCC(=O)Nc1nc(C)c(-c2csc(Nc3cc(Cl)ccc3OC)n2)s1,-1,5,2,7.6*
COc1cccc2c1C(=O)c1c(O)c3c(c(O)c1C2=O)C[C@@](O)(C(=O)CO)C[C@@H]3O[C@H]1C[C@H](N)[C@H](O)[C@H](C)O1,24*,-56,28*,5.7*
Cn1c(N)c(C#N)c(-c2ccccc2)c(C#N)c1=O,x,5,x,x
C=CCn1c(-c2ccc(S(=O)(=O)N3CCOCC3)cc2)csc1=Nc1ccccc1,1,-3,-7,-1
CCCCCC(=O)N(O)C1CC(=O)N(c2ccccc2)C1=O (stereo not given),8.1*,-1,-13,1
COc1ccc(Cl)cc1NC(=O)CSc1nc2[nH]ncc2c(=O)[nH]1,x,6,x,x
COc1ccc(CSc2nc(C)cc(C)c2S(C)(=O)=O)cc1,-1,-13,29*,-4
CN1[C@H](Cc2ccccc2)COc2cccc(N3CCCC3)c2S1(=O)=O,x,2,x,x
Cc1cc(C)c([N+](=O)[O-])cc1-c1ccc(/C=N/c2c(-c3ccco3)nc3ccccn23)o1,4,2,15,9.2*
CN1CCC2(CC1)Nc1nc(SCc3ccc(Cl)cc3)nn1C1=C2CN(C)CC1,9.5*,-14,-5,0
CNc1nc(OC)nc(N(C#N)CN2C(=O)c3ccccc3S2(=O)=O)n1,6,12,-2,9.4*
CN1CCN(c2ccc3c(c2)Oc2ccccc2CN(Cc2cn(Cc4ccc(F)cc4)nn2)S3(=O)=O)CC1,x,-14,x,x
Cc1ccc(Nc2nc(-c3cccnc3)nc3ccccc23)cc1,-1,-6,4,-3
COc1ccc(S(=O)(=O)N(C)C[C@H]2Oc3ccc(NC(=O)Nc4ccc5c(c4)OCO5)cc3C(=O)N([C@H](C)CO)C[C@@H]2C)cc1,x,-34,x,x
Cc1nc2scc(C)n2c(=O)c1S(=O)(=O)NCc1ccccc1,1,-1,-10,-1
CCCn1c(=O)c2ccccc2n2c(SCCNCCO)nnc12,11*,0,-4,-3
CC(C)(C)C(=O)O[C@@H]1CCC[C@@]2(C(=O)N(Cc3ccccc3)c3ccccc32)[C@H]1NC(=O)CCc1ccccc1,x,-11,x,x
CCCC(=O)OC12CCCN(C1)/C(=C/c1cccc(Cl)c1)C2 (stereo not given),x,2,x,x
O=C(NC1CCCCN(Cc2cccc(Cl)c2)C1=O)c1ccc(COc2ccccc2)cc1 (stereo not given),x,-13,x,x
CCCN1CCS(=O)(=O)N(Cc2cn(Cc3ccc(OC)cc3)nn2)C(C(=O)OC)C1 (stereo not given),x,3,x,x
O=C(NNC(=O)c1ccc(Oc2cc(Cl)cc(Cl)c2)o1)c1ccccc1,-4,-2,-1,-5
SMILES,VIM-2 inh,HGIII-sPLA2 inh,PfM18AAP inh,IMP-1 inhibitor
CN(CC1CCCN(CCc2ccc(Cl)cc2)C1)C(=O)c1ccco1 (stereo not given),-1,-6,-8,-1
CC(=O)C1=C(O)C(=O)N(CC#N)C1c1cccs1 (stereo not given),-2,4,6,6.2*
COc1cc(/C=N/Nc2ncnc3sc4c(c23)CCC4)ccc1O,10*,-7,19,-1
Cc1ccccc1/C=C/C1=NCCN1,x,-4,x,x
COc1ccc(/C=C2/SC(=S)N(Cc3ccccc3)C2=O)cc1O,1,-3,23,0
O=C(COCc1ccccc1)NC1CCCCN(Cc2ccc(Cl)cc2)C1=O (stereo not given),x,-7,x,x
CC(C)(C)c1ccc(C(=O)NC(=S)Nn2cnnc2)cc1,-2,12,55*,-3
CCCNC(=O)c1csc(Nc2cccc3ccccc23)n1,-2,7,5,-4
COc1ccc(-c2cnnc(N/N=C/c3ccc(O)c(O)c3)n2)cc1,-3,6,48*,-5
Cc1ccc(S(=O)(=O)N2CCCCC2)cc1NC(=O)CSc1ccc2c(c1)OCCO2,0,0,-4,7.1*
